Measurements: ChEMBL document CHEMBL1144725, “Seco-terpenoids and other constituents from Elateriospermum tapos” (J Nat Prod, 2008)
In brackets after ≈: the same amount, converted by molar mass. Activity calls are given as the source filed them. The calls are words filed in the database; no cut-off is given here.

Experiments:
Cancer cell lines = experiment: Cytotoxicity against human breast cancer cells at 10 ug/mL; assay type: functional, cell-based
NCI-H187 [1] = experiment: Cytotoxicity against human NCI-H187 cells at 10 ug/mL; assay type: functional, cell-based
[2] = system: Mycobacterium tuberculosis; experiment: Antimycobacterial activity against Mycobacterium tuberculosis H37Ra by microplate alamar blue assay; assay type: functional
How it was run: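 Microplate Alamar Blue assay against Mycobacterium tuberculosis H37Ra, with isoniazid and kanamycin sulfate as reference drugs.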

NCI-H187 [3] = experiment: Cytotoxicity against human NCI-H187 cells; assay type: functional, cell-based
[4] = Cytotoxicity against human breast cancer cells; assay type: functional, cell-based; details: Cancer cell lines
KB = experiment: Cytotoxicity against human KB cells; assay type: functional, cell-based

SMILES | Activity (Cancer cell lines) | Activity (NCI-H187 [1]) | further results
C=C(C)[C@H]1CC[C@]2(C)[C@H]3CC[C@@H]4[C@@]5(C)CC[C@H](O)C(C)(C)[C@@H]5CC[C@@]4(C)[C@]3(C)CC[C@@H]12 | inactive | inactive | –
NC[C@H]1O[C@H](O[C@H]2[C@H](O)[C@@H](O[C@H]3O[C@H](CO)[C@@H](O)[C@H](N)[C@H]3O)[C@H](N)C[C@@H]2N)[C@H](O)[C@@H](O)[C@@H]1O.O=S(=O)(O)O [KANAMYCIN SULFATE] | – | – | MIC [2]: 1.25 µg/mL
C=C[C@@]1(C)C(=O)C=C2C(=CC[C@@H]3C(C)(C)[C@H](O)C(=O)C[C@@]23C)[C@H]1O | inactive | inactive | –
CC(=O)O[C@H]1CC[C@]2(C)[C@H]3CC[C@]4(C)C(=CC[C@@]5(C(=O)O)CCC(C)(C)C[C@H]54)[C@]3(C)CC[C@H]2C1(C)C | inactive | inactive | –
C=C(C)[C@@H]1CC[C@]2(C)CC[C@]3(C)[C@H](CC[C@@H]4[C@@]5(C)CC[C@H](OC(C)=O)C(C)(C)[C@@H]5CC[C@]43C)[C@@H]12 | inactive | inactive | –
C=C(C)[C@@H]1CC[C@]2(C)CC[C@]3(C)[C@H](CC[C@@H]4[C@@]5(C)CC[C@H](O)C(C)(C)[C@@H]5CC[C@]43C)[C@@H]12 | inactive | inactive | –
NNC(=O)c1ccncc1 [ISONIAZID] | – | – | MIC [2]: 0.05 µg/mL (≈ 0.365 µM)
CC1(C)[C@H](O)[C@@H](O)C[C@]2(C)[C@@H]1CC[C@]13C=C[C@](C)(C1)C(=O)C[C@H]32 | inactive | inactive | –
O=c1cc(-c2ccc(O)c(-c3c(O)cc(O)c4c(=O)cc(-c5ccc(O)cc5)oc34)c2)oc2cc(O)cc(O)c12 | inactive | inactive | –
COc1cc(O)c2c(=O)cc(-c3ccc(OC)c(-c4c(O)cc(O)c5c(=O)cc(-c6ccc(O)cc6)oc45)c3)oc2c1 | inactive | inactive | –
COC(=O)C(C)(C)C1CC[C@@]2(C)C3=CC[C@@]4(C(=O)O)CCC(C)(C)CC4[C@]3(C)CCC2[C@@]1(C)CC(=O)O (stereo partly specified) | inactive | inactive | –
C=Cc1c(C)c(O)cc2c1CCC(C(C)(C)C(=O)O)[C@@]2(C)CC(=O)O (stereo partly specified) | inactive | inactive | –
COc1cc(O)c2c(=O)cc(-c3ccc(O)c(-c4c(O)cc(O)c5c(=O)cc(-c6ccc(O)cc6)oc45)c3)oc2c1 | inactive | inactive | –
CC1(C)CC[C@]2(C(=O)O)CC=C3[C@]4(C)CC[C@H]5C(C)(C)[C@@H](O)CC[C@]5(C)[C@H]4CC[C@@]3(C)[C@@H]2C1 | inactive | inactive | –
C=C[C@]1(C)C=C2CC[C@@H]3C(C)(C)[C@H](O)C(=O)C[C@@]3(C)[C@@H]2C[C@@H]1O | inactive | inactive | –
COC(=O)C[C@@]1(C)C(C(C)(C)C(=O)OC)CC[C@@]2(C)C3=CC[C@@]4(C(=O)O)CCC(C)(C)CC4[C@]3(C)CCC12 (stereo partly specified) | – | – | IC50 (NCI-H187 [3]): 4.65 µg/mL (≈ 8.76 µM); MIC [2]: 3.13 µg/mL (≈ 5.9 µM); IC50 [4]: 7.08 µg/mL (≈ 13.3 µM)
Cc1c2ccncc2c(C)c2c1[nH]c1ccccc12 [ELLIPTECINE] | – | – | IC50 (NCI-H187 [3]): 0.52 µg/mL (≈ 2.11 µM); IC50 (KB): 0.41 µg/mL (≈ 1.66 µM); IC50 [4]: 0.13 µg/mL (≈ 0.528 µM)
COc1ccc(-c2cc(=O)c3c(O)cc(O)c(-c4cc(-c5cc(=O)c6c(O)cc(OC)cc6o5)ccc4O)c3o2)cc1 | inactive | inactive | –
